Most compounds without a hit are left out; they make up all but 5% or so of the library.
Mdm2 MdmX PPI – inhibitors of human Mdm2-MdmX association, primary screen, cell-based, luminescence, split luciferase, SaOS-2, uHTS. Protein Mdm4 (Homo sapiens) + E3 ubiquitin-protein ligase Mdm2 (Homo sapiens), …. SaOS-2 split-luciferase Mdm2/MdmX complementation. inhibition, % at 8 µM. 3% of 330,000 active. AID 485346, 2010;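 active = inhibition of at least 50% at 8 µM in the primary screen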
T cruzi repl – inhibitors of intracellular T. cruzi growth, primary screen, luminescence, NIH3T3 host cells; T. cruzi beta-gal in NIH3T3, 90 h; AID 1885, 2009; 1.4% of 300,000 active; inhibition, % (no concentration beside the values);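 active = mean inhibition across valid replicates above about 55%, limit read from the data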;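 note: signal also drops with host cell toxicity which is not excluded here; 0% = plate median of DMSO wells and 100% = zero luminescence signal; higher percent means less beta-gal luminescence so fewer parasites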
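Read-out: Parasite load inhibition, % | Test system: Mouse NIH/3T3 fibroblasts infected with β-gal-expressing T. cruzi Tulahuen C4 | Amount: 5,000 cells/well | Medium: DMEM, 2% fetal bovine serum | Signal: GalScreen β-gal luminescence, detergent lysis, 60 min | Timing: 3 h attach, ≥90 h co-culture | Also added: Tulahuen C4 trypomastigotes, 5000/well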
Beta apoptosis – inhibitors of cytokine-induced beta cell apoptosis, primary screen, luminescence; INS-1E cytokine-induced death, ATP luminescence, 48 h; percent of positive-control rescue, neutral wells zero; protection from apoptosis, % (concentration not given with the values); 0.8% of 300,000 active;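 active = Every replicate reaches about 75%, or at least half do and their mean reaches it too, limit read from the data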;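 note: 0% = cytokine-treated negative control wells and 100% = positive control rescue; higher means more ATP so stronger rescue from cytokine killing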
UPR XBP1 act – activators of adaptive XBP1 UPR arm, primary screen, cell-based, CHO-XBP1 luciferase reporter, luminescence, uHTS | IRE1-XBP1 UPR activation; percent of tunicamycin response, DMSO as zero | 0.33% of 330,000 active | activation, % at 20 µM;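 active = versus positive control, 20 µM dose yields 30% or more activation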;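 note: 100% = tunicamycin at 10 µg/mL and 0% = DMSO only wells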
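incubation = overnight seeding at 37 °C, 6 h compound treatment at 37 °C | assay system = CHO-XBP1 cells stably carrying IRE1-XBP1-driven luciferase reporter | input = 1000 cells per well | detection = luciferase luminescence | dosing = single point, 20 µM final compound, 1% DMSO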
UPR CHOP act – activators of apoptotic CHOP UPR arm, primary screen, cell-based, CHO-CHOP luciferase reporter, luminescence, uHTS; 0.34% of 330,000 active; activation, % at 10 µM; UPR activation; percent of tunicamycin response over DMSO baseline;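 active = at 10 µM dose, activation of 40% or more, normalized to positive control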;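 note: 100% = tunicamycin at 10 µg/mL and 0% = DMSO alone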
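Dosing – one dose, 10 µM in 0.5% DMSO · System – CHO-CHOP cells, stable luciferase reporter of PERK-eIF2a-CHOP signalling · Input – 500 cells/well · Control set – tunicamycin 10 µg/mL final as positive, DMSO-only wells as negative · Timing – 6 h compound treatment, 37 °C · Measure – % activation vs tunicamycin · Technique – luminescence read with Steady-Glo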
CSC inhib – cancer stem cell viability inhibitors, primary screen, luminescence. cancer stem cell-like cells viability. inhibition, % at 7.5 µM. 1.1% of 300,000 active. AID 2717, 2010; in the data active = inhibition above about 75%; tested in HMLE shEcad cells
Mdm2 MdmX conf – Mdm2-MdmX complex disruptors, retested hits, confirmation, luminescence, single concentration | 55% of 10,000 active | AID 489028, 2010 | Mdm2-MdmX binding, luminescent assay | inhibition, % at 8 µM | shares compounds with Mdm2 MdmX PPI; in the data active = inhibition above about 40%
Full FLuc ctr – full-length luciferase signal inhibition, confirmation, counter-screen for Mdm2/MdmX interaction inhibitor project, cell-based, single concentration, SaOS-2; shares compounds with Mdm2 MdmX PPI; SaOS-2 full-length luciferase counterscreen, luminescence; inhibition, % at 8 µM; 77% of 6,200 active; AID 504607, 2011;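 active = mean inhibition at 8 µM reaching about 37%, which flags the compound as non-specific, limit read from the data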;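 note: p53-null SaOS-2 cells with luciferase driven by a doxycycline-inducible promoter; compound on cells about two nights before reading with doxycycline added after day one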
* hit, by the source's call; / = not tested or not shown.

SMILES	Mdm2 MdmX PPI	T cruzi repl	Beta apoptosis	UPR XBP1 act	UPR CHOP act	CSC inhib	Mdm2 MdmX conf	others
CCCN(CCC)C(=S)NC(=O)c1ccc(-c2ccccc2)cc1	55*	50	7	4	4	37	26
COc1ccc(N/C(N)=N/c2nc(CSc3nnc(C)s3)cc(=O)[nH]2)cc1	52*	-56	5	0	0	1	65*	Full FLuc ctr=65*
C=C1C(=O)C=C2CN(C(=O)c3ccccc3)[C@@](Cc3ccc(F)cc3)(C(=O)OC)[C@@H]12	100*	50	113*	-10	-9	-2	100*	Full FLuc ctr=1
c1ccc(-c2csc(Nc3cccnc3)n2)cc1	-84	19	-3	6	3	-11	/
Cc1nn(C)c(C)c1/C=N/N=C1\CCC2C3CCc4cc(O)ccc4C3CCC12C (stereo not drawn)	57*	16	-5	5	9	15	21
Nc1nc(N)nc(-c2ccccc2O)n1	17	-11	-30	1	0	-14	/
O=C(CCl)c1cc2c3c(c1)CC(=O)N3CCC2	77*	-8	/	-13	-8	-5	56*	Full FLuc ctr=12
CCOC(=O)c1c(NC(=O)C2C3C=CC(C3)C2C(=O)O)sc2c1CCC(C)C2 (stereo not drawn)	7	-15	-5	0	1	-7	/
Cc1cc(C)cc(NC(=S)N=Nc2c(O)n(C)c3ccc(S(=O)(=O)N4CCOCC4)cc23)c1	23	25	29	0	1	31	/
Cc1ccc(C(=O)CSc2nnc(-c3ccc4[nH]c(C)c(C)c4c3)o2)cc1C	51*	44	4	-1	0	5	9
CCOC(=O)c1ccccc1NC(=O)CSc1nc(N)cc(=O)[nH]1	19	-2	1	0	2	-4	/
CCC(C)Sc1cccc(-c2nc3ccccn3c2NCc2ccccc2)c1 (stereo not drawn)	8	/	21	5	3	67	/
COc1ccc(S(=O)(=O)Nc2ccc(-c3ccc4nnc(C)n4n3)cc2)c(OC)c1	71*	/	-11	1	-1	16	36
CCCN1CCN(CCCNC(=O)c2cc3c(s2)-c2c(C)cccc2OC3)CC1	62*	22	46	0	2	14	25
Cn1cncc1C#Cc1c(-c2ccc(S(C)(=O)=O)cc2)sc2ccccc12	65*	/	/	12	7	/	28
Cc1ccc2nc(-c3ccc(SCC(=O)O)nc3)[nH]c2c1	-2	-3	7	-2	-2	-6	/
O=[N+]([O-])c1ccc(Oc2ccc(F)cc2)c2ccncc12	60*	4	5	0	-5	24	56*	Full FLuc ctr=23
CCCn1c(=O)n(CC(=O)NCC2CCCO2)c(=O)c2c3c(sc21)COC(C)(C)C3 (stereo not drawn)	0	-3	-6	-1	-2	10	/
CC1(C)N=C(N)N=C(N)N1c1ccc(Oc2ccc(Cl)cc2)c(Cl)c1	67*	55*	2	0	-1	89*	50*	Full FLuc ctr=88*
O=C(N/N=C\c1ccc([N+](=O)[O-])s1)C1COc2ccccc2O1 (stereo not drawn)	51*	16	-5	-2	2	-6	55*	Full FLuc ctr=87*
COc1ccc(-c2csc(NC(=O)CSc3nc4ccccc4c(=O)[nH]3)n2)cc1	51*	-1	-2	9	1	/	-9
Nc1cc2c(cc1C(=O)c1cccc(Br)c1)OCCO2	30	16	-3	6	-1	58	/
COc1ccc(C)c2sc(N(CCN(C)C)C(=O)/C=C/c3cccs3)nc12	65*	4	7	-2	5	-34	27
Cc1oc(-c2ccc(Cl)cc2)nc1CN1CCC(C(=O)NCCCN2CCCC(C)C2)CC1 (stereo not drawn)	100*	49	3	0	3	-20	96*	Full FLuc ctr=21
COc1cccc(-c2nc3c(c(SCC(=O)N4CCOCC4)n2)Cc2c(CO)cnc(C)c2O3)c1	65*	9	5	3	3	-2	31	Full FLuc ctr=71*
SMILES	Mdm2 MdmX PPI	T cruzi repl	Beta apoptosis	UPR XBP1 act	UPR CHOP act	CSC inhib	Mdm2 MdmX conf	others
COc1ccc(NC(=S)N2CCCC2c2ccc(OC)c(OC)c2)cc1 (stereo not drawn)	19	-16	-5	-1	-1	-3	/
COC(CNC(=O)c1cccc(-n2c(=S)[nH]c3cc(Cl)ccc3c2=O)c1)OC	4	-13	-2	6	0	-2	/
O=C1c2cccc3cc([N+](=O)[O-])cc(c23)C(=O)N1CC1CCCO1 (stereo not drawn)	40	51	20	0	1	1	/
CC(C)(C)C(=O)O/N=C(\N)c1ccc(Oc2cc(Cl)cc(Cl)c2)c([N+](=O)[O-])c1	60*	7	9	-6	1	22	8
C/C(=N\Nc1ccc(F)cc1F)c1ccc(N2CCOCC2)cc1	-68	-4	-2	2	5	1	/
CCc1ccc(NC(=O)c2nc(S(=O)(=O)Cc3ccccc3)ncc2Cl)cc1	99*	-17	72	-10	-11	105*	84*	Full FLuc ctr=51*
CCOC(=O)C1C(=O)NC(SCC(N)=O)=C(C#N)C1c1ccccc1OCC (stereo not drawn)	-8	-16	-4	-3	0	3	/
CCC(C)Cn1c(C(C)O)nc2ccccc21 (stereo not drawn)	21	-1	-4	-1	0	1	/
FC(F)(F)c1nnc(-c2ccccc2)nc1Oc1ccc(Cl)cc1Cl	32	-13	1	-4	3	/	/
CCOC(=O)/C=C/S(=O)(=O)c1ccc(NC(C)=O)cc1	68*	12	23	-8	-12	54	53*	Full FLuc ctr=21
CCOC(=O)c1c(C)n(-c2ccc(F)cc2)c2ccc(O)cc12	11	9	/	0	2	-2	/
COC(=O)C(C(=O)Nc1ccccc1C)C1CCCC1 (stereo not drawn)	26	-9	-8	-3	0	4	/
